Experimental data reported in ChEMBL document CHEMBL1124689, “Thienylpyrazoloquinolines with high affinity to benzodiazepine receptors: continuous shift from inverse agonist to agonist properties depending on the size of the alkyl substituent” (J Med Chem, 1989).
Activity calls are given as the source filed them. The calls are words filed in the database; no cut-off is given here.

How the values were obtained:
Mus musculus [1] = test: Inverse agonist activity was evaluated by potentiation of the pentylenetetrazole (PTZ) (90 mg/kg) induced convulsions; inactive to 10; format: functional, organism-based
Outline: (§1)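 Male mice, groups of 8–16, given test compound iv and immediately challenged with subconvulsive PTZ (75 or 90 mg/kg sc). Tonic convulsions and death recorded over 2 h; dose producing effect in 50% derived by probit method with 95% confidence limits, or percentage of animals affected at a single dose.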

[2] = target: GABA-A receptor; anion channel; test: Displacing potential to [3H]diazepam binding to benzodiazepine receptor in Wistar rat cerebral cortex; format: tissue-based
Mus musculus [3] = species: Mus musculus; test: Agonist activity was evaluated by inhibition of the PTZ-induced convulsions at a PTZ dose of 125 mg/ kg; inactive to 10; format: functional, organism-based; design: dose 125 mg/ kg
Outline: (§2)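 Male mice, groups of 8–16; test compound given iv, then immediately PTZ 125 mg/kg sc (convulsive dose). Endpoint: prevention of tonic convulsions and death over 2 h; dose protecting 50% computed by probit method with 95% confidence limits; partial activity given as percentage of animals affected at a stated dose.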

Mus musculus [4] = test: Inverse agonist activity was evaluated by potentiation of the pentylenetetrazole (PTZ) (90 mg/kg) induced convulsions; format: functional; outline: as §1
Mus musculus [5] = test: Inverse agonist activity was evaluated by potentiation of the pentylenetetrazole (PTZ) (75 mg/kg) induced convulsions; inactive to 10; format: functional, organism-based; outline: as §1
Mus musculus [6] = species: Mus musculus; test: Agonist activity was evaluated by inhibition of the PTZ-induced convulsions at a PTZ dose of 125 mg/ kg; format: functional; conditions: PTZ 125 mg/kg; outline: as §2
Mus musculus [7] = test: Inverse agonist activity was evaluated by potentiation of the pentylenetetrazole (PTZ) (75 mg/kg) induced convulsions; format: functional; outline: as §1
Mus musculus [8] = test: Inhibition of tonic convulsions and death in mice after administration of 2.5 mg/kg of compound intravenously; format: functional; conditions: route intravenous
Outline: (§3)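 Proconvulsant (inverse agonist) assay in groups of 8–16 male mice. Each mouse received the compound iv and was immediately challenged with a sub-convulsive dose of pentylenetetrazole sc, either 75 or 90 mg/kg. Animals were watched for 2 h for tonic convulsions and death. The value is the percentage of animals affected at the stated dose.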

Mus musculus [9] = test: Inhibition to produce tonic convulsions and death in mice after administration of 10 mg/kg intravenously; format: functional; conditions: route intravenous; outline: as §3

CCCc1cc(-n2[nH]c3c(cnc4cc(C)ccc43)c2=O)cs1
ED50 (Mus musculus [1]): inactive
Ki [2]: 1.04 nM
ED50 (Mus musculus [3]): inactive

Cc1csc(-n2[nH]c3c(cnc4cc(C)ccc43)c2=O)c1
ED50 (Mus musculus [4]): 5.15 mg/kg
Ki [2]: 0.48 nM
ED50 (Mus musculus [5]): inactive

O=C1C2C=Nc3ccccc3C2=NN1c1ccc(Cl)cc1 (centres undefined) [CGS-9896]
ED50 (Mus musculus [6]): 0.07 mg/kg

CN1C(=O)CN=C(c2ccccc2)c2cc(Cl)ccc21 [DIAZEPAM]
ED50 (Mus musculus [6]): 0.15 mg/kg

Cc1ccc2c(c1)ncc1c(=O)n(-c3ccsc3)[nH]c12
ED50 (Mus musculus [4]): 0.14 mg/kg
ED50 (Mus musculus [7]): 0.43 mg/kg
Ki [2]: 0.73 nM

Cc1ccc2c(c1)ncc1c(=O)n(-c3ccc(C)s3)[nH]c12
Ki [2]: 0.32 nM
ED50 (Mus musculus [6]): 0.16 mg/kg

Cc1ccc2c(c1)ncc1c(=O)n(-c3cccs3)[nH]c12
inhibition in vivo at 2.5 mg/kg (Mus musculus [8]): 62.5%
ED50 (Mus musculus [4]): 0.57 mg/kg
Ki [2]: 0.41 nM

CCc1cc(-n2[nH]c3c(cnc4cc(C)ccc43)c2=O)cs1
Ki [2]: 0.41 nM
inhibition in vivo at 10 mg/kg (Mus musculus [9]): 50%
ED50 (Mus musculus [5]): inactive

O=C1C2C=Nc3ccccc3C2=NN1c1ccccc1 (centres undefined) [CGS-8216]
ED50 (Mus musculus [4]): 0.2 mg/kg
ED50 (Mus musculus [5]): inactive

CCc1csc(-n2[nH]c3c(cnc4cc(C)ccc43)c2=O)c1
Ki [2]: 0.6 nM
ED50 (Mus musculus [6]): 5.15 mg/kg

CCCc1csc(-n2[nH]c3c(cnc4cc(C)ccc43)c2=O)c1
Ki [2]: 1.01 nM
ED50 (Mus musculus [6]): 3.54 mg/kg

CCCCc1ccc(-n2[nH]c3c(cnc4cc(C)ccc43)c2=O)s1
Ki [2]: 1.48 nM
ED50 (Mus musculus [6]): 0.22 mg/kg

CCc1ccc(-n2[nH]c3c(cnc4cc(C)ccc43)c2=O)s1
Ki [2]: 1.02 nM
ED50 (Mus musculus [6]): 0.32 mg/kg

Cc1ccc2c(c1)ncc1c(=O)n(-c3csc(C)c3)[nH]c12
ED50 (Mus musculus [4]): 0.13 mg/kg
ED50 (Mus musculus [7]): 0.47 mg/kg
Ki [2]: 0.32 nM

CCOC(=O)c1cc2c(cn1)[nH]c1ccccc12
ED50 (Mus musculus [4]): 0.46 mg/kg
ED50 (Mus musculus [7]): 1 mg/kg
